Here are results for 17 compounds from ChEMBL document CHEMBL6071158, “Design, synthesis, and in vitro biological evaluation of meta-sulfonamidobenzamide-based antibacterial LpxH inhibitors” (Eur J Med Chem, 2024).

The structures appear in SMILES notation. In brackets after ≈: the same amount, converted by molar mass.

The subject of data set [1] is Klebsiella pneumoniae. The experiment in a line: Antibacterial activity against wild type Klebsiella pneumoniae ATCC 13883 assessed as of bacterial growth incubated for 16 to 20 hrs by Mueller-Hinton broth based two-fold serial dilution method.
Data set [2] addresses T1, hERG (KCNH2) (Homo sapiens, UniProt Q12809). The experiment in a line: Inhibition of hERG expressed in CHO cells at 10 uM by automated patch clamp analysis relative to control. The data set is classed as toxicity, cell-based. The settings on record: CHO cells that express hERG. Put shortly:
(§1)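 Stably expressing CHO-KV11.1 cells, automated whole-cell population patch clamp (10 cells) at 22 °C; vehicle baseline (0.43 % DMSO) then two cumulatively rising concentrations, 30 s exposure. Holding −80 mV, steps in 10 mV increments to 50 mV for 5 s, tail current at −50 mV (peak in first 90 ms, leak-subtracted); protocol every 150 s; triplicate, mean ± SEM.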
Background: The hERG channel carries a current that helps repolarise heart muscle cells.

Data set [3] concerns Escherichia coli. The experiment in a line: Antibacterial activity against efflux pump-deficient delta tolC Escherichia coli ATCC 25922 assessed as bacterial growth inhibition incubated for 16 to 20 hrs by Mueller-Hinton broth based two-fold serial dilution method. The data set is classed as functional. The settings on record: time 16-20 hrs.
Data set [4] in a line: Hemolysis activity in human RBC cells assessed as effect on hemolysis relative to control. The data set is classed as toxicity, cell-based, Erythrocyte. The settings on record: human red blood cells, read-out: Activity.
For data set [5], the system named is Escherichia coli. The experiment in a line: Inhibition of Escherichia coli LpXH enzyme at 100 nM by colorimetric coupled enzymatic analysis relative to control. Put shortly: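 AaLpxE-coupled assay: E. coli LpxH 0.1 nM and UDP-DAGn 20 µM (final) in 20 mM Tris-HCl pH 8.0, BSA, 0.02 % Triton X-100, 1 mM MnCl₂, 1 mM DTT, 10 % DMSO; inhibitor pre-incubated with enzyme 10 min, reaction 30 min at 37 °C, EDTA quench, then LpxE 30 min; released phosphate by malachite green at 620 nm vs phosphate standard; triplicate.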

Data set [6] deals with T1, hERG (KCNH2). As to the kind of experiment: Inhibition of hERG expressed in CHO cells at 30 uM by automated patch clamp analysis relative to control. The class given is toxicity, cell-based. The settings on record: CHO cells that express hERG. Put shortly: as §1
In data set [7] the test system is Escherichia coli. The experiment in a line: Antibacterial activity against wild type Escherichia coli ATCC 25922 incubated for 16 to 20 hrs by Mueller-Hinton broth based two-fold serial dilution method. The class given is functional. Particulars: time 16-20 hrs.
A short description of data set [8]: Cytotoxicity against human HepG2 cells assessed as inhibition of cells incubated for 72 hrs by fluorometric microculture analysis. The class given is toxicity, cell-based. Put shortly: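 HepG2 (mycoplasma-free, ≤20 passages, DMEM + 10 % FBS + pen/strep) seeded 4000/well, cultured overnight, then exposed 72 h at 37 °C, 5 % CO₂ to nine two-fold dilutions in duplicate, top 100 µM. Viability by fluorescein diacetate hydrolysis (0.5 µg/ml FDA, 50 min, ex 475/em 520 nm); survival index vs control; IC50 by non-linear regression of log concentration-effect curves. Bortezomib 2 µM positive control.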

The subject of data set [9] is Escherichia coli. The experiment in a line: Antibacterial activity against Escherichia coli ATCC 25922 assessed as viable colonies measured after 18 to 20 hrs by Mueller-Hinton II broth assay. The class given is functional. Particulars: time 18-20 hrs.
Data set [10] deals with Klebsiella pneumoniae. As to the kind of experiment: Antibacterial activity against Klebsiella pneumonia ATCC 13883 assessed as viable colonies measured after 18 to 20 hrs by Mueller-Hinton II broth assay. The data set is classed as functional. Particulars: time 18-20 hrs.
The test system of data set [11] is Escherichia coli. The experiment in a line: Antibacterial activity against efflux-defective Escherichia coli delta tolC ATCC 25922. The data set is classed as functional.

T1 sequence (Q12809 whole entry): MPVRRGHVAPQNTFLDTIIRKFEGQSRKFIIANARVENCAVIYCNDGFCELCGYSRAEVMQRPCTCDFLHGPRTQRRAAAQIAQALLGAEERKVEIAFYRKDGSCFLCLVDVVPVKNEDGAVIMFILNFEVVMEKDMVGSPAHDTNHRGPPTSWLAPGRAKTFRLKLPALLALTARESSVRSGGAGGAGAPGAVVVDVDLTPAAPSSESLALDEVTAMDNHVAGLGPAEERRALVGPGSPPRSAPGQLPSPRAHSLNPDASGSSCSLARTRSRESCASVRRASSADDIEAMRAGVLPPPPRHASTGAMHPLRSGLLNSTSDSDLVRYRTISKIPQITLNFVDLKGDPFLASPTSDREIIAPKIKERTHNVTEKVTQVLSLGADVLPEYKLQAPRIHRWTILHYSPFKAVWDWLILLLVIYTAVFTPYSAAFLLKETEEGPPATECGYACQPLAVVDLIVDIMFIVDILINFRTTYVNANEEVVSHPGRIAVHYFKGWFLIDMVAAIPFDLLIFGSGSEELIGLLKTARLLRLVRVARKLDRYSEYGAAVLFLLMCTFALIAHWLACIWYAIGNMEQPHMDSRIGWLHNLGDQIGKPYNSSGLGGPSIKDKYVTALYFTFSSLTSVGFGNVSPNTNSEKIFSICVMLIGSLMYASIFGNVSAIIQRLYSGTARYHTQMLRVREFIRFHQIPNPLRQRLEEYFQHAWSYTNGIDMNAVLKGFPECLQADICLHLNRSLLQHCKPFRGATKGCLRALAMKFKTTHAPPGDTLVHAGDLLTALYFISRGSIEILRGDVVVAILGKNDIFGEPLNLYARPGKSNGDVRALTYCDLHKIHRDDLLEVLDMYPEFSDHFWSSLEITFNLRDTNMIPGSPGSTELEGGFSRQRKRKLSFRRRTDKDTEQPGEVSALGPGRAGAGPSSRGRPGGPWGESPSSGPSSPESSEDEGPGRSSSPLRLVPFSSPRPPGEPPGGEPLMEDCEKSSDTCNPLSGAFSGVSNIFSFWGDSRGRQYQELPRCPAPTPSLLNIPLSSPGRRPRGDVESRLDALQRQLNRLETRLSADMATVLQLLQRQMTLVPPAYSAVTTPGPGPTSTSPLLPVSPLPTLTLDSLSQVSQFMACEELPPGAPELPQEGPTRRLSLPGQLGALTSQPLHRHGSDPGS

By MIC is commonly meant the lowest concentration that inhibits growth of the organism. In general, inhibition refers to how much of the control response was suppressed. A high value points to strong suppression. For orientation: IC50 means the concentration that inhibits the measured activity by half. On to `Cc1cc(C#N)nc(N2CCN(S(=O)(=O)c3ccc(NC(=O)c4ccccc4N(C)S(C)(=O)=O)cc3)CC2)n1`, for which the MIC in [1] is 2 µg/mL (≈ 3.51 µM); in [3], at most 0.125 µg/mL; in [7], 2 µg/mL (≈ 3.51 µM). Further, the inhibition at 10 µM in data set [2] is 14%. The hemolysis in [4] came to 0.05%. In data set [5], this compound had an inhibition of 100%. Also, at 30 µM the inhibition in data set [6] was 24%. In data set [8], the IC50 at 72 h turned out to be 29 µM.
Compound `CS(=O)(=O)Nc1ccccc1C(=O)Nc1ccc(S(=O)(=O)N2CCN(c3cc(Cl)cc(Cl)c3)CC2)cc1` gave an MIC in data set [7] of 64 µg/mL (≈ 110 µM).
As to `CN(c1ccccc1C(=O)Nc1ccc(S(=O)(=O)N2CCN(c3cc(Cl)cc(Cl)c3)CC2)cc1)S(C)(=O)=O`, the minimum inhibitory concentration (MIC) in data set [7] was found to be 1 µg/mL (≈ 1.67 µM).
As for `CN(c1cccc(C(=O)Nc2ccc(S(=O)(=O)N3CCN(c4cc(Cl)cc(Cl)c4)CC3)cc2)c1)S(C)(=O)=O`, the MIC in [3] was found to be 0.125 µg/mL (≈ 0.209 µM); in data set [7], 64 µg/mL (≈ 107 µM).
`Cc1cc(C#N)nc(N2CCN(S(=O)(=O)c3ccc(NC(=O)c4cc(CNC[C@H]5C[C@@H]5N)ccc4N(C)S(C)(=O)=O)cc3)CC2)n1`: the MIC was 0.5 µg/mL (≈ 0.749 µM) in data set [1]; 2 µg/mL (≈ 2.99 µM) in [9]; at most 0.125 µg/mL in data set [3]; 0.5 µg/mL (≈ 0.749 µM) in data set [10]; 2 µg/mL (≈ 2.99 µM) in data set [7]. The same compound showed an inhibition at 10 µM in data set [2] of 9%. Also, the hemolysis in [4] amounted to 0.35%. Moreover, in data set [5], the inhibition was determined as 100%. Also, the inhibition at 30 µM in data set [6] was 28%. Moreover, the IC50 at 72 h in [8] turned out to be 47 µM.
On to `Cc1cc(C#N)nc(N2CCN(S(=O)(=O)c3ccc(NC(=O)c4cc(CN5CC(CN)C5)cc(NS(C)(=O)=O)c4)cc3)CC2)n1`, for which the MIC in [1] turned out to be 4 µg/mL (≈ 6.12 µM); in data set [3], 0.25 µg/mL (≈ 0.382 µM); in data set [7], 16 µg/mL (≈ 24.5 µM). In data set [2], this compound registered an inhibition at 10 µM of 4%. Also, the hemolysis in [4] came to 0.06%. The same compound displayed an inhibition in data set [5] of 89%. This compound gave an inhibition at 30 µM in [6] of 7%.
On to `Cc1cc(C#N)nc(N2CCN(S(=O)(=O)c3ccc(NC(=O)c4cccc(NS(C)(=O)=O)c4)cc3)CC2)n1`, for which the MIC in [1] turned out to be 2 µg/mL (≈ 3.6 µM); in [3] it was 0.125 µg/mL (≈ 0.225 µM); in data set [7] it was 4 µg/mL (≈ 7.2 µM). For the same compound, in [2], at 10 µM the inhibition was 3%. Further, the hemolysis in data set [4] was determined as 0.05%. This compound also returned an inhibition in data set [5] of 75%. In data set [6], this compound yielded an inhibition at 30 µM of 12%.
For `Cc1cc(C#N)nc(N2CCN(S(=O)(=O)c3ccc(NC(=O)c4cc(CN5CC(CN)C5)ccc4N(C)S(C)(=O)=O)cc3)CC2)n1`, the MIC in data set [1] is 0.5 µg/mL (≈ 0.749 µM); in data set [3], at most 0.125 µg/mL; in [7], 2 µg/mL (≈ 2.99 µM). Further, the inhibition at 10 µM in [2] was 5%. Further, the hemolysis in data set [4] was found to be 0.13%. The same compound registered an inhibition in data set [5] of 71%. In [6], testing at 30 µM gave an inhibition of 16%. Further, in data set [8], the IC50 at 72 h stood at 54 µM.
As to `Cc1cc(C#N)nc(N2CCN(S(=O)(=O)c3ccc(NC(=O)c4cc(CNCCCN)ccc4N(C)S(C)(=O)=O)cc3)CC2)n1`, the MIC in data set [1] was 1 µg/mL (≈ 1.52 µM); in [3], at most 0.125 µg/mL; in [7], 2 µg/mL (≈ 3.05 µM). The compound also showed an inhibition at 10 µM in data set [2] of 4%. Besides, in [4], the hemolysis was determined as 0.06%. The same compound gave an inhibition in data set [5] of 69%. The compound also registered an inhibition at 30 µM in data set [6] of 11%. The concentration for half-maximal inhibition (IC50) at 72 h in data set [8] was 55 µM.
For `Cc1cc(C#N)nc(N2CCN(S(=O)(=O)c3ccc(NC(=O)c4cc(NS(C)(=O)=O)nc(N5CC(CN)C5)c4)cc3)CC2)n1`, the MIC in data set [1] was 4 µg/mL (≈ 6.24 µM); in [3], 0.5 µg/mL (≈ 0.78 µM); in data set [7] it was 8 µg/mL (≈ 12.5 µM). In [2], this compound returned an inhibition at 10 µM of 1%. In addition, the hemolysis in [4] stood at 0.12%. This compound also returned an inhibition in data set [5] of 80%. The same compound came in with an inhibition at 30 µM in data set [6] of 0%. The IC50 at 72 h in data set [8] is over 100 µM.
As for `Cc1cc(C#N)nc(N2CCN(S(=O)(=O)c3ccc(NC(=O)c4cc(CNCCCN)cc(NS(C)(=O)=O)c4)cc3)CC2)n1`, the MIC in data set [1] turned out to be 4 µg/mL (≈ 6.23 µM); in [3], 0.5 µg/mL (≈ 0.779 µM); in [7] it was 8 µg/mL (≈ 12.5 µM). Besides, the inhibition at 10 µM in [2] was found to be 3%. Besides, in [4], the hemolysis was determined as 0.08%. In [5], this compound returned an inhibition of 63%. The compound further registered an inhibition at 30 µM in data set [6] of 9%. Moreover, in [8], the IC50 at 72 h was over 100 µM.
Take `Cc1cc(C#N)nc(N2CCN(S(=O)(=O)c3ccc(NC(=O)c4cc(NS(C)(=O)=O)cc(N5CC(CN)C5)c4)cc3)CC2)n1`: the MIC in data set [1] is 32 µg/mL (≈ 50 µM); in [3], 0.25 µg/mL (≈ 0.391 µM); in data set [7], 64 µg/mL (≈ 100 µM). For the same compound, the inhibition at 10 µM in [2] came to 5%. The hemolysis in data set [4] stood at 0.12%. The same compound returned an inhibition in data set [5] of 92%. Besides, in data set [6], testing at 30 µM gave an inhibition of 9%. In [8], the IC50 at 72 h was over 100 µM.
Take `CC(=O)N1CCc2cc(S(=O)(=O)N3CCN(c4cccc(C(F)(F)F)c4)CC3)ccc21`: 0.25 µg/mL (≈ 0.551 µM) was the least that counted as inhibitory in [11] (MIC).
`NC(=O)[C@H]1CC[C@H](C(F)(F)c2cc(Cl)nc(N3CCN(S(=O)(=O)c4ccc(N5C[C@@H](N)CC5=O)cc4)CC3)c2)CC1` came in with an MIC in data set [7] of 0.3 µg/mL (≈ 0.491 µM).
As for `Cc1cc(C#N)nc(N2CCN(S(=O)(=O)c3ccc(NC(=O)c4cc(C=C5CNC5)cc(NS(C)(=O)=O)c4)cc3)CC2)n1`, the MIC stood at 16 µg/mL (≈ 25.7 µM) in data set [1], 0.5 µg/mL (≈ 0.803 µM) in data set [3] and 64 µg/mL (≈ 103 µM) in data set [7]. Further, in data set [2], the inhibition at 10 µM worked out at 4%. For the same compound, the hemolysis in data set [4] stood at 0.17%. For the same compound, the inhibition in [5] is 86%. The compound also displayed an inhibition at 30 µM in data set [6] of 24%. Moreover, the IC50 at 72 h in data set [8] was over 100 µM.
On to `CS(=O)(=O)Nc1cccc(C(=O)Nc2ccc(S(=O)(=O)N3CCN(c4cc(Cl)cc(Cl)c4)CC3)cc2)c1`, for which the MIC is 0.125 µg/mL (≈ 0.214 µM) in data set [3] and 4 µg/mL (≈ 6.85 µM) in [7].
Regarding `Cc1cc(C#N)nc(N2CCN(S(=O)(=O)c3ccc(NC(=O)c4cc(Cl)nc(NS(C)(=O)=O)c4)cc3)CC2)n1`, the MIC in data set [1] is 4 µg/mL (≈ 6.77 µM); in [3] it was at most 0.125 µg/mL; in data set [7], 8 µg/mL (≈ 13.5 µM). Moreover, at 10 µM the inhibition in data set [2] was 2%. In addition, the hemolysis in data set [4] was 0.02%. In [5], this compound registered an inhibition of 54%. In data set [6], the inhibition at 30 µM came to 0%. The IC50 at 72 h in data set [8] was over 50 µM.
